Reference: ChEMBL document CHEMBL4354800, “Amphiphilic nebramine-based hybrids Rescue legacy antibiotics from intrinsic resistance in multidrug-resistant Gram-negative bacilli” (Eur J Med Chem, 2019)

How the values were obtained:
[1] = tested on: Pseudomonas aeruginosa; assay: Antimicrobial activity against MDR/XDR Pseudomonas aeruginosa isolate PA262-101856 harboring GyrA Thr83Ile mutant incubated for 18 hrs by broth microdilution method; format: functional; conditions: isolate PA262-101856, 18 h
Procedure, shortened: (§1)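 Broth microdilution per CLSI: overnight cultures set to 0.5 McFarland in saline, diluted 1:50 in Mueller-Hinton broth to a final 5 × 10^5 CFU/mL, added to 2-fold serial dilutions, incubated 18 h at 37 °C; MIC is the lowest concentration without visible turbidity, confirmed at 590 nm.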

[2] = tested on: Pseudomonas aeruginosa; assay: Antimicrobial activity against MDR/XDR Pseudomonas aeruginosa isolate PA264-104354 harboring GyrA Thr83Ile mutant incubated for 18 hrs by broth microdilution method; format: functional; conditions: isolate PA264-104354, 18 h; procedure, shortened: as §1
[3] = tested on: Pseudomonas aeruginosa; assay: Antimicrobial activity against MDR/XDR Pseudomonas aeruginosa isolate 91433 devoid of GyrA Thr83Ile mutant incubated for 18 hrs by broth microdilution method; format: functional; conditions: isolate 91433, 18 h; procedure, shortened: as §1
[4] = tested on: Pseudomonas aeruginosa; assay: Antimicrobial activity against MDR/XDR Pseudomonas aeruginosa isolate 101243 devoid of GyrA Thr83Ile mutant incubated for 18 hrs by broth microdilution method; format: functional; conditions: isolate 101243, 18 h; procedure, shortened: as §1
[5] = tested on: Pseudomonas aeruginosa; assay: Synergistic antibacterial activity against MDR/XDR Pseudomonas aeruginosa isolate PA260-97103 harboring GyrA T83I mutant assessed as fractional inhibitory concentration index in presence of moxifloxacin incubated for 18 hrs by broth microdilution method; format: functional
Procedure, shortened: (§2)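 Checkerboard synergy assay. Antibiotic and adjuvant in twofold dilutions in Mueller-Hinton broth. Inoculum 5 × 10^5 CFU/mL from a 0.5 McFarland suspension, 18 h at 37 °C, MIC read by turbidity and confirmed at 590 nm. FIC = MIC in combination / MIC alone for each agent, FICI = sum. Interpreted as ≤0.5 synergy, 0.5–4 no interaction, >4 antagonism.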

[6] = tested on: Pseudomonas aeruginosa; assay: Synergistic antibacterial activity against MDR/XDR Pseudomonas aeruginosa isolate PA262-101856 harboring GyrA T83I mutant assessed as fractional inhibitory concentration index in presence of ciprofloxacin incubated for 18 hrs by broth microdilution method; format: functional; procedure, shortened: as §2
[7] = tested on: Pseudomonas aeruginosa; assay: Synergistic antibacterial activity against MDR/XDR Pseudomonas aeruginosa isolate 100036 harboring GyrA T83I mutant assessed as fractional inhibitory concentration index in presence of ciprofloxacin incubated for 18 hrs by broth microdilution method; format: functional; procedure, shortened: as §2
[8] = tested on: Pseudomonas aeruginosa; assay: Synergistic antibacterial activity against MDR/XDR Pseudomonas aeruginosa isolate 101885 harboring GyrA T83I mutant assessed as fractional inhibitory concentration index in presence of moxifloxacin incubated for 18 hrs by broth microdilution method; format: functional; procedure, shortened: as §2
[9] = tested on: Pseudomonas aeruginosa; assay: Synergistic antibacterial activity against MDR/XDR Pseudomonas aeruginosa isolate 101885 harboring GyrA T83I mutant assessed as fractional inhibitory concentration index in presence of ciprofloxacin incubated for 18 hrs by broth microdilution method; format: functional; procedure, shortened: as §2
[10] = tested on: Pseudomonas aeruginosa; assay: Synergistic antibacterial activity against MDR/XDR Pseudomonas aeruginosa isolate PA259-96918 harboring GyrA T83I mutant assessed as fractional inhibitory concentration index in presence of ciprofloxacin incubated for 18 hrs by broth microdilution method; format: functional; procedure, shortened: as §2
[11] = tested on: Pseudomonas aeruginosa; assay: Synergistic antibacterial activity against MDR/XDR Pseudomonas aeruginosa isolate 91433 devoid of GyrA T83I mutant assessed as fractional inhibitory concentration index in presence of moxifloxacin incubated for 18 hrs by broth microdilution method; format: functional; procedure, shortened: as §2
[12] = tested on: Pseudomonas aeruginosa; assay: Synergistic antibacterial activity against MDR/XDR Pseudomonas aeruginosa isolate 91433 devoid of GyrA T83I mutant assessed as fractional inhibitory concentration index in presence of ciprofloxacin incubated for 18 hrs by broth microdilution method; format: functional; procedure, shortened: as §2
[13] = tested on: Pseudomonas aeruginosa; assay: Synergistic antibacterial activity against MDR/XDR Pseudomonas aeruginosa isolate 101243 devoid of GyrA T83I mutant assessed as fractional inhibitory concentration index in presence of moxifloxacin incubated for 18 hrs by broth microdilution method; format: functional; procedure, shortened: as §2
[14] = tested on: Pseudomonas aeruginosa; assay: Synergistic antibacterial activity against MDR/XDR Pseudomonas aeruginosa isolate 101243 devoid of GyrA T83I mutant assessed as fractional inhibitory concentration index in presence of ciprofloxacin incubated for 18 hrs by broth microdilution method; format: functional; procedure, shortened: as §2
[15] = tested on: Pseudomonas aeruginosa; assay: Potentiation of moxifloxacin-induced antibacterial activity against MDR/XDR Pseudomonas aeruginosa isolate 101243 devoid of GyrA T83I mutant assessed as fold reduction in moxifloxacin MIC at 7.5 uM incubated for 18 hrs by broth microdilution method; format: functional
Procedure, shortened: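 CLSI broth microdilution. Overnight cultures were set to 0.5 McFarland in saline, diluted 1:50 in Mueller-Hinton broth to a final 5 × 10^5 CFU/mL, and incubated 18 h at 37 °C against 2-fold antibiotic dilutions. A fixed adjuvant level was present throughout. MIC = lowest concentration with no visible turbidity, confirmed at 590 nm. Potentiation = fold drop in antibiotic MIC versus antibiotic alone.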

[16] = tested on: Pseudomonas aeruginosa; assay: Synergistic antibacterial activity against MDR/XDR Pseudomonas aeruginosa isolate PA262-101856 harboring GyrA T83I mutant assessed as fractional inhibitory concentration index in presence of minocycline incubated for 18 hrs by broth microdilution method; format: functional; procedure, shortened: as §2
[17] = tested on: Pseudomonas aeruginosa; assay: Synergistic antibacterial activity against MDR/XDR Pseudomonas aeruginosa isolate PA260-97103 harboring GyrA T83I mutant assessed as fractional inhibitory concentration index in presence of minocycline incubated for 18 hrs by broth microdilution method; format: functional; procedure, shortened: as §2
[18] = tested on: Pseudomonas aeruginosa; assay: Synergistic antibacterial activity against MDR/XDR Pseudomonas aeruginosa isolate 100036 harboring GyrA T83I mutant assessed as fractional inhibitory concentration index in presence of minocycline incubated for 18 hrs by broth microdilution method; format: functional; procedure, shortened: as §2
[19] = tested on: Pseudomonas aeruginosa; assay: Synergistic antibacterial activity against MDR/XDR Pseudomonas aeruginosa isolate 101885 harboring T83I mutant assessed as fractional inhibitory concentration index in presence of minocycline incubated for 18 hrs by broth microdilution method; format: functional; procedure, shortened: as §2
[20] = tested on: Pseudomonas aeruginosa; assay: Synergistic antibacterial activity against MDR/XDR Pseudomonas aeruginosa isolate PA260-97103 harboring GyrA T83I mutant assessed as fractional inhibitory concentration index in presence of rifampicin incubated for 18 hrs by broth microdilution method; format: functional; procedure, shortened: as §2
[21] = tested on: Pseudomonas aeruginosa; assay: Synergistic antibacterial activity against MDR/XDR Pseudomonas aeruginosa isolate 100036 harboring T83I mutant assessed as fractional inhibitory concentration index in presence of rifampicin incubated for 18 hrs by broth microdilution method; format: functional; procedure, shortened: as §2
[22] = tested on: Pseudomonas aeruginosa; assay: Synergistic antibacterial activity against MDR/XDR Pseudomonas aeruginosa isolate 101885 harboring T83I mutant assessed as fractional inhibitory concentration index in presence of rifampicin incubated for 18 hrs by broth microdilution method; format: functional; procedure, shortened: as §2
[23] = tested on: Pseudomonas aeruginosa; assay: Synergistic antibacterial activity against MDR/XDR Pseudomonas aeruginosa isolate 91433 devoid of GyrA T83I mutant assessed as fractional inhibitory concentration index in presence of rifampicin incubated for 18 hrs by broth microdilution method; format: functional; procedure, shortened: as §2
[24] = tested on: HepG2; assay: Cytotoxicity against human HepG2 cells at 50 uM incubated for 48 hrs by PrestoBlue dye based fluorescence assay; format: cell-based; conditions: hepg2, 48 h
[25] = tested on: HepG2; assay: Cytotoxicity against human HepG2 cells at 50 uM incubated for 48 hrs in presence of 50 uM rifampicin by PrestoBlue dye based fluorescence assay; format: cell-based; conditions: hepg2, 48 h
[26] = tested on: HEK293; assay: Cytotoxicity against HEK293 cells at 50 uM incubated for 48 hrs in presence of 50 uM rifampicin by PrestoBlue dye based fluorescence assay; format: cell-based; conditions: human, hek293, 48 h

Row | Compound | MIC [1] [µg/mL] | MIC [2] [µg/mL] | MIC [3] [µg/mL] | MIC [4] [µg/mL] | fractional inhibitory concentration index (FICI) [5] | fractional inhibitory concentration index (FICI) [6] | fractional inhibitory concentration index (FICI) [7] | fractional inhibitory concentration index (FICI) [8] | fractional inhibitory concentration index (FICI) [9] | fractional inhibitory concentration index (FICI) [10] | fractional inhibitory concentration index (FICI) [11] | fractional inhibitory concentration index (FICI) [12] | fractional inhibitory concentration index (FICI) [13] | fractional inhibitory concentration index (FICI) [14] | fractional inhibitory concentration index (FICI) [16] | fractional inhibitory concentration index (FICI) [17] | fractional inhibitory concentration index (FICI) [18] | fractional inhibitory concentration index (FICI) [19] | fractional inhibitory concentration index (FICI) [20] | fractional inhibitory concentration index (FICI) [21] | further results
1 | COc1c(N2C[C@@H]3CCCN(CCCCCCCCCCCCO[C@@H]4[C@@H](O)[C@H](N)C[C@H](N)[C@H]4O[C@H]4O[C@H](CN)[C@@H](O)C[C@H]4N)[C@@H]3C2)c(F)cc2c(=O)c(C(=O)O)cn(C3CC3)c12.Cl.Cl.Cl.Cl.Cl | > 256 | 256 | 32 | 64 | 0.13 | 0.25 - 0.28 | 0.56 | 0.25 | >1 | 0.25 - 0.27 | 0.31 | 0.25 | 0.16 | 0.25 | 0.03 - 0.05 | 0.09 | 0.06 | 0.07 | 0.06 | 0.01 | fold change (FC) [15]: 32; fractional inhibitory concentration index (FICI) [22]: 0.05; fractional inhibitory concentration index (FICI) [23]: 0.16; Activity [24]: Non-Toxic; Activity [25]: Non-Toxic; Activity [26]: Non-Toxic
2 | Cl.Cl.Cl.Cl.Cl.NC[C@H]1O[C@H](O[C@H]2[C@H](OCCCCCCCCCCCCN3CCN(c4cc5c(cc4F)c(=O)c(C(=O)O)cn5C4CC4)CC3)[C@@H](O)[C@H](N)C[C@@H]2N)[C@H](N)C[C@@H]1O | – | 128 | – | – | – | – | – | – | – | – | – | – | – | – | – | – | – | – | – | – | Activity [24]: Non-Toxic; Activity [25]: Non-Toxic; Activity [26]: Non-Toxic
3 | Cl.Cl.Cl.Cl.Cl.Cl.NC[C@H]1O[C@H](O[C@H]2[C@H](OCCCCCCCCCCN3CCN(Cc4cccc5ccccc45)CC3)[C@@H](O)[C@H](N)C[C@@H]2N)[C@H](N)C[C@@H]1O | 512 | – | 32 | 512 | 0.08 | 0.13 | 0.125 - 0.133 | 0.07 | 0.13 | 0.063 - 0.078 | 0.25 | 0.38 | 0.13 | 0.16 | 0.04 | 0.09 | 0.031 - 0.033 | 0.04 | 0.05 | 0.004 - 0.012 | fractional inhibitory concentration index (FICI) [22]: 0.02; fractional inhibitory concentration index (FICI) [23]: 0.5
